Active and inactive are the calls of the source. No cut-off for these calls is given here.
How the values were obtained:
[1] = molecular target: T1, Proprotein convertase subtilisin/kexin type 9 (Homo sapiens, UniProt Q8NBP7); experiment: Modulation of PCSK9 in human HepG2 cells assessed as reduction in PCSK9 expression incubated for 24 hrs prior to compound washout followed by compound addition and measured after 24 hrs by ELISA; type: cell-based
Procedure, shortened: (§1)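 HepG2 cells grown to 90% confluence and plated at 1X105 cells/well, then left to settle overnight. Medium replaced with dose medium containing compound or DMSO vehicle for 24 h, refreshed with the same medium, then incubated 24 h more. Medium collected after centrifugation. PCSK9 measured by sandwich ELISA with TMB read-out at 450 nm. Values normalized to vehicle, mean of n = 3.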

HepG2 = experiment: Cytotoxicity against human HepG2 cells assessed as reduction in cell viability at <=10 uM by MTT assay; type: cell-based
[2] = Half life in rat liver microsomes measured after 60 mins in presence of NADPH by LC-MS/MS analysis; type: ADME, Microsome; settings: 1 h
[3] = Intrinsic clearance in rat liver microsomes measured after 60 mins in presence of NADPH by LC-MS/MS analysis; type: ADME, Microsome; settings: for Intrinsic clearance in rat liver microsomes: 1 h
[4] = Half life in BTBR mouse at 6 mg/kg, ip administered as single dose by LC-MS/MS analysis; type: ADME, organism-based; settings: in vivo
Procedure, shortened: (§2)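 Mice given a single intraperitoneal dose of 6 mg/kg. Formulation: DMSO (10 %) and Tween 80 (10 %) in PBS (80 %). Plasma samples collected and analysed by LC-MS/MS. AUC is total exposure after the single dose, Cmax is maximum plasma concentration, and T1/2 is half-life.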

[5] = molecular target: T1, Proprotein convertase subtilisin/kexin type 9; experiment: Modulation of PCSK9 in human HepG2 cells assessed as reduction in PCSK9 expression at 1 uM incubated for 24 hrs prior to compound washout followed by compound addition and measured after 24 hrs by ELISA; type: cell-based; design: scale not given: the % may be the effect or the level left; settings: filed as modulator, time 48.0 hrs; procedure, shortened: as §1
[6] = Cmax in BTBR mouse at 6 mg/kg, ip administered as single dose by LC-MS/MS analysis; type: ADME, organism-based; design: route intraperitoneal, dose 6 mg/kg; settings: in vivo; procedure, shortened: as §2
[7] = Intrinsic clearance in mouse liver microsomes measured after 60 mins in presence of NADPH by LC-MS/MS analysis; type: ADME, Microsome; settings: for microsomal intrinsic clearance: microsomes, 1 h
[8] = AUC (0 to infinity) in BTBR mouse at 6 mg/kg, ip administered as single dose by LC-MS/MS analysis; type: ADME, organism-based; design: time infinity, route intraperitoneal, dose 6 mg/kg; settings: in vivo; procedure, shortened: as §2
[9] = Half life in mouse liver microsomes measured after 60 mins in presence of NADPH by LC-MS/MS analysis; type: ADME, Microsome; settings: 1 h
[10] = molecular target: T1, Proprotein convertase subtilisin/kexin type 9; experiment: Modulation of PCSK9 in human HepG2 cells assessed as reduction in PCSK9 expression at 10 nM incubated for 24 hrs prior to compound washout followed by compound addition and measured after 24 hrs by ELISA; type: cell-based; design: scale not given: the % may be the effect or the level left; settings: time 48.0 hrs; procedure, shortened: as §1
[11] = molecular target: T1, Proprotein convertase subtilisin/kexin type 9; experiment: Modulation of PCSK9 in human HepG2 cells assessed as reduction in PCSK9 expression at 100 nM incubated for 24 hrs prior to compound washout followed by compound addition and measured after 24 hrs by ELISA; type: cell-based; design: scale not given: the % may be the effect or the level left; settings: time 48.0 hrs; procedure, shortened: as §1
[12] = Intrinsic clearance in human liver microsomes measured after 60 mins in presence of NADPH by LC-MS/MS analysis; type: ADME, Microsome; settings: 1 h
[13] = Half life in human liver microsomes measured after 60 mins in presence of NADPH by LC-MS/MS analysis; type: ADME, Microsome; settings: 1 h
[14] = molecular target: T1, Proprotein convertase subtilisin/kexin type 9; experiment: Modulation of PCSK9 in human HepG2 cells assessed as reduction in PCSK9 expression at 10 to 100 nM incubated for 24 hrs prior to compound washout followed by compound addition and measured after 24 hrs by ELISA; type: cell-based; settings: filed as modulator, dose 10-100 nM, time 48.0 hrs
Procedure, shortened: (§3)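 HepG2 cells grown to 90% confluence, plated at 1X105 cells/well and left overnight. Medium then replaced with compound- or vehicle (DMSO)-containing dose medium, refreshed at 24 h, collected after a further 24 h. Secreted PCSK9 measured by sandwich ELISA with TMB read-out at 450 nm. Values normalized to DMSO group, mean of n = 3 ± SD.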

[15] = molecular target: T1, Proprotein convertase subtilisin/kexin type 9; experiment: Modulation of PCSK9 in human HepG2 cells assessed as reduction in PCSK9 expression at 1 to 10 uM incubated for 24 hrs prior to compound washout followed by compound addition and measured after 24 hrs by ELISA; type: cell-based; settings: filed as modulator, dose 1-10 µM, time 48.0 hrs; procedure, shortened: as §3
[16] = liver microsomes, read-out: CLH

T1 sequence (Q8NBP7 31-152 limits assumed): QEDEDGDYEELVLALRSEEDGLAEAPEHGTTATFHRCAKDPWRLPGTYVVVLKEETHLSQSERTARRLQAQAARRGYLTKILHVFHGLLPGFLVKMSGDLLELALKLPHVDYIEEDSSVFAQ
T1 sequence (Q8NBP7 153-692 limits assumed): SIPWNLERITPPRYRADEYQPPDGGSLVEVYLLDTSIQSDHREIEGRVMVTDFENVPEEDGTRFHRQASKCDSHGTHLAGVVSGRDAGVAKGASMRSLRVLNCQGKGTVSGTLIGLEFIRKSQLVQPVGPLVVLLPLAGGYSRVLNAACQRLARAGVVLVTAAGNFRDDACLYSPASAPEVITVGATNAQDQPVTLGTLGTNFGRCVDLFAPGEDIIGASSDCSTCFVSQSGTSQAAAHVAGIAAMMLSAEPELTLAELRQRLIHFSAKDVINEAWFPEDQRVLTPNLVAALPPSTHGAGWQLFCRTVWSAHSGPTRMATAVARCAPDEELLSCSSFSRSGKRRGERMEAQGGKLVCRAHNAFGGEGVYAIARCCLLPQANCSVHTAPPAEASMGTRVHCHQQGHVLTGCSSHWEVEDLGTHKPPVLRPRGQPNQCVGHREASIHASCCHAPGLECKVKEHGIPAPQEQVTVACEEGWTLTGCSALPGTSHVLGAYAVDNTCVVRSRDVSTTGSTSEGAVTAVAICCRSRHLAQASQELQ

Cn1c(C(=O)c2cn(CCN3CCOCC3)c3c(F)cccc23)nc2ccc(F)cc21
EC50 [1]: 11 nM | Activity (HepG2): Non-Toxic

CC(C)(C)Cn1c(Cc2c[nH]c3c(F)cccc23)nc2ccc(F)cc21
Activity (HepG2): Non-Toxic

Fc1ccc2nc(Cc3c[nH]c4c(F)cccc34)n(CCc3ccccc3)c2c1
Activity (HepG2): Non-Toxic

O=C(c1nc2ccc(F)cc2[nH]1)c1c[nH]c2c(F)cccc12
t1/2 [2]: 47.8 min | Intrinsic clearance in rat liver microsomes [3]: 29.4 µL/min/mg | EC50 [1]: 2.46 nM | Activity (HepG2): Non-Toxic | half-life [4]: 98.4 min | Activity [5]: 90% | Cmax [6]: 294 ng/mL | microsomal intrinsic clearance [7]: 46.5 µL/min/mg | AUC(0-inf) [8]: 696 ng·h/mL | t1/2 [9]: 30 min

O=C(c1nc2ccccc2[nH]1)c1c[nH]c2c(F)cccc12
Activity (HepG2): Non-Toxic

Cn1c(C(=O)c2c[nH]c3c(F)cccc23)nc2cc(F)ccc21
Activity (HepG2): Non-Toxic | Activity [10]: 34.4% | Activity [11]: 11.9%

Fc1ccc2nc(Cc3c[nH]c4c(F)cccc34)n(Cc3ccccc3)c2c1
Activity (HepG2): Non-Toxic

Cn1c(C(=O)c2cn(S(=O)(=O)CCN3CCNCC3)c3c(F)cccc23)nc2ccc(F)cc21
EC50 [1]: 161 nM | Activity (HepG2): Non-Toxic

CC(C)Cn1c(Cc2c[nH]c3c(F)cccc23)nc2ccc(F)cc21
Activity (HepG2): Non-Toxic

Cn1cc(C(=O)c2nc3ccc(F)cc3n2C)c2cccc(F)c21
EC50 [1]: 1.21 nM | Activity (HepG2): Non-Toxic

Cn1c(C(=O)c2c[nH]c3ccc(F)cc23)nc2ccc(F)cc21
Activity (HepG2): Non-Toxic

O=C(c1nc2ccccc2[nH]1)c1c[nH]c2ccccc12
t1/2 [2]: 42.4 min | Intrinsic clearance in rat liver microsomes [3]: 33.1 µL/min/mg | Activity (HepG2): Non-Toxic | microsomal intrinsic clearance [7]: 54.6 µL/min/mg | t1/2 [9]: 25.8 min

O=C(c1nc2ccc(F)cc2[nH]1)c1c[nH]c2ccccc12
Activity (HepG2): Non-Toxic

Fc1ccc2[nH]c(Cc3c[nH]c4c(F)cccc34)cc2c1
t1/2 [2]: 23.2 min | Intrinsic clearance in rat liver microsomes [3]: 60.7 µL/min/mg | Activity [5]: Active | CLH [12]: 23 µL/min/mg | t1/2 [13]: 63.9 min | microsomal intrinsic clearance [7]: 83.9 µL/min/mg | t1/2 [9]: 16.5 min

Fc1ccc2nc(Cc3c[nH]c4c(F)cccc34)n(Cc3ccncc3)c2c1
Activity (HepG2): Non-Toxic

Cn1c(C(=O)c2c[nH]c3c(F)cccc23)nc2c(F)cccc21
Activity (HepG2): Non-Toxic | Activity [14]: Active

[2H]C([2H])(c1nc2cc(F)ccc2[nH]1)c1c[nH]c2c(F)cccc12
t1/2 [2]: 23.5 min | Intrinsic clearance in rat liver microsomes [3]: 59.1 µL/min/mg | Activity (HepG2): Non-Toxic | microsomal intrinsic clearance [7]: 85.2 µL/min/mg | t1/2 [9]: 16.3 min

Fc1ccc2nc(Cc3c[nH]c4c(F)cccc34)[nH]c2c1
t1/2 [2]: 9.5 min | Intrinsic clearance in rat liver microsomes [3]: 145.6 µL/min/mg | EC50 [1]: 348 nM | Activity (HepG2): Non-Toxic | Activity [5]: Active | CLH [12]: 79.4 µL/min/mg | t1/2 [13]: 17.5 min | microsomal intrinsic clearance [7]: 194.9 µL/min/mg | t1/2 [9]: 7.1 min

OCCn1c(Cc2c[nH]c3c(F)cccc23)nc2ccc(F)cc21
Activity (HepG2): Non-Toxic

Cn1c(C(=O)c2cn(CCCN3CCOCC3)c3c(F)cccc23)nc2ccc(F)cc21
EC50 [1]: 39.9 nM | Activity (HepG2): Non-Toxic

Cn1c(C(=O)c2c[nH]c3cccc(F)c23)nc2ccc(F)cc21
Activity (HepG2): Non-Toxic

Cn1c(C(=O)c2cn(CCCCN3CCOCC3)c3c(F)cccc23)nc2ccc(F)cc21
EC50 [1]: 88 nM | Activity (HepG2): Non-Toxic

Cn1c(C(=O)c2c[nH]c3c(F)cccc23)nc2cccc(F)c21
Activity (HepG2): Non-Toxic | Activity [14]: Active

Cn1c(C(=O)c2cn(S(=O)(=O)CCN3CCOCC3)c3c(F)cccc23)nc2ccc(F)cc21
EC50 [1]: 0.69 nM | Activity (HepG2): Non-Toxic

O=C(c1nc2c(F)cccc2[nH]1)c1c[nH]c2c(F)cccc12
Activity (HepG2): Non-Toxic

Cn1c(C(=O)c2c[nH]c3c(F)cccc23)nc2ccc(F)cc21
microsomal CLint [3, 16]: 23 µL/min/mg | EC50 [1]: 0.15 nM | Activity (HepG2): Non-Toxic | microsomal CLint [7, 16]: 41.7 µL/min/mg | Activity [10]: 35% | Activity [11]: 12.5%

Cn1c(C(=O)c2c[nH]c3ccccc23)nc2ccc(F)cc21
Activity (HepG2): Non-Toxic | Activity [14]: Active

Fc1ccc2nc(Cc3c[nH]c4c(F)cccc34)n(Cc3cccnc3)c2c1
Activity (HepG2): Non-Toxic

CCCCn1cc(C(=O)c2nc3ccc(F)cc3n2C)c2cccc(F)c21
EC50 [1]: 0.28 nM | Activity (HepG2): Non-Toxic

Cn1c(C(=O)c2c[nH]c3c(F)cccc23)nc2ccccc21
Activity (HepG2): Non-Toxic | Activity [14]: Active

O=C(c1cc2cc(F)ccc2[nH]1)c1c[nH]c2c(F)cccc12
t1/2 [2]: 76.9 min | Intrinsic clearance in rat liver microsomes [3]: 18.1 µL/min/mg | Activity (HepG2): Non-Toxic | half-life [4]: 78.6 min | Activity [5]: Active | Cmax [6]: 323 ng/mL | microsomal intrinsic clearance [7]: 34.6 µL/min/mg | AUC(0-inf) [8]: 610 ng·h/mL | t1/2 [9]: 40.1 min

Cn1c(Cc2c[nH]c3c(F)cccc23)nc2ccc(F)cc21
Activity [15]: Active | Activity (HepG2): Non-Toxic

Cn1c(C(=O)c2c[nH]c3cc(F)ccc23)nc2ccc(F)cc21
Activity (HepG2): Non-Toxic

From ChEMBL document CHEMBL4765433, “From methylene bridged diindole to carbonyl linked benzimidazoleindole: Development of potent and metabolically stable PCSK9 modulators” (Eur J Med Chem, 2020)
